Measurements reported in ChEMBL document CHEMBL2390828, “Synthesis and biological characterization of spiro[2H-(1,3)-benzoxazine-2,4'-piperidine] based histone deacetylase inhibitors” (Eur J Med Chem, 2013).
pIC50: −log10 of the molar value. The source made the active and inactive calls. No cut-off for these calls is given here.

Tests used:
K562 = assay: Cytotoxicity against human K562 cells; type: functional, cell-based
HCT-116 [1] = assay: Cytotoxicity against human HCT116 cells; type: functional, cell-based
A549 = assay: Cytotoxicity against human A549 cells; type: functional, cell-based
Histone deacetylase = assay: Inhibition of HDAC in human Hela cell nuclear extract after 15 mins; type: protein assay
[2] = biological target: T1, Protein deacetylase HDAC6 (Homo sapiens, UniProt Q9UBN7); assay: Inhibition of HDAC6 (unknown origin)
T1 sequence (Q9UBN7 whole entry): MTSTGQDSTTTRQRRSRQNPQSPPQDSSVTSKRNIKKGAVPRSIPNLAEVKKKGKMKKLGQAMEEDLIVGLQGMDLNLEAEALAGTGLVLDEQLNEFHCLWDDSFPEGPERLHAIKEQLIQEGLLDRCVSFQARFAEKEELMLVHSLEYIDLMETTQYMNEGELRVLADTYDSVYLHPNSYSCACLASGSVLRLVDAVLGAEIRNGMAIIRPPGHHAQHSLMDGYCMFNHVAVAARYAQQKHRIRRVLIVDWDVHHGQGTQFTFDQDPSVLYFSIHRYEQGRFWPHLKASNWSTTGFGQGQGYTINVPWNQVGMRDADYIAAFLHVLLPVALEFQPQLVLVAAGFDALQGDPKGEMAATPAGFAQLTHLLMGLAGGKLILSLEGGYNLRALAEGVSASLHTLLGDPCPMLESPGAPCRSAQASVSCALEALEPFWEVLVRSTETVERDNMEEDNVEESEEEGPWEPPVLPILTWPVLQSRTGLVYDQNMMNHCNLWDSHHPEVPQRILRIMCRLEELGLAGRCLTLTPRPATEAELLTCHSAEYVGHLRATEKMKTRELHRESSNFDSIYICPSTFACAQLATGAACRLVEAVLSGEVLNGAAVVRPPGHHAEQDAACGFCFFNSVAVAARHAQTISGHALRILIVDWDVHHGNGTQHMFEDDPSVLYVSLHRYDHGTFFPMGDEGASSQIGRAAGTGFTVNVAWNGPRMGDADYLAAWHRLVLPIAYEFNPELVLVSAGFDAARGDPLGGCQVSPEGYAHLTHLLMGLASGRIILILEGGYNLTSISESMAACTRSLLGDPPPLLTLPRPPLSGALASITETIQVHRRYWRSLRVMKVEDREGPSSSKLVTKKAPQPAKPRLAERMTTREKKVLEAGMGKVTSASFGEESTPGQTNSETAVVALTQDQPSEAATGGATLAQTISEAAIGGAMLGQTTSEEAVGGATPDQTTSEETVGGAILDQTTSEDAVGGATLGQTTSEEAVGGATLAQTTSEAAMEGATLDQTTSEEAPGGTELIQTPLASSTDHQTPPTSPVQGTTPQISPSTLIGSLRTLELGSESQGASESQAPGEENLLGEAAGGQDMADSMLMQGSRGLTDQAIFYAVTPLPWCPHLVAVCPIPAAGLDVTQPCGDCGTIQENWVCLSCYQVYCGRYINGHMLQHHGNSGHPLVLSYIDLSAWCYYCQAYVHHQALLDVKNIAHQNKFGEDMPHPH

HCT-116 [3] = assay: Antitumor activity against human HCT116 cells […] in po dosed CD1 mouse administered 5 days a week for 2 weeks relative to control; type: functional, organism-based
Procedure, shortened: (§1)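 Female CD-1 nude mice received 5 × 10⁶ HCT116 cells subcutaneously in the flank. Once tumours reached 100 mm³, dosing was 75 or 150 mg/kg orally, once daily, 5 days/week for 2 weeks. Tumour volume and body weight were followed. Tumour/control (T/C) ratio was calculated against vehicle controls.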

[4] = Oral bioavailability in CD1 mouse at 15 mg/kg; conditions: in vivo
[5] = Permeability from apical to basolateral side across human Caco2 cells after 2 hrs by LC-MS analysis; type: ADME, cell-based; conditions: Caco-2, read-out: permeability
[6] = biological target: Histone deacetylase (Homo sapiens) (UniProt Q13547+O15379+Q9UBN7+Q92769+Q9UQL6+Q8WUI4+Q9BY41+Q96DB2+P56524+Q9UKV0+Q969S8); assay: Inhibition of HDAC in human K562 cells assessed as increase in histone acetylation level after 2 to 8 hrs by flow cytometry; type: cell-based
Procedure, shortened: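 K562 cells were treated at 0.1, 0.5, 1 and 3 µM. Histone acetylation was measured by flow cytometry and reported as the ratio of acetylation level in treated over control cells.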

[7] = biological target: T2, Voltage-gated inwardly rectifying potassium channel KCNH2 (Homo sapiens, UniProt Q12809); assay: Inhibition of human ERG channel
HCT-116 [8] = assay: Antitumor activity against human HCT116 cells […] in CD1 mouse at 75 mg/kg, po administered 5 days a week for 2 weeks relative to control; type: functional; procedure, shortened: as §1
[9] = Volume of distribution at steady state in CD1 mouse at 5 mg/kg, iv and 15 mg/kg, po; type: ADME, organism-based; conditions: in vivo, read-out: Vdss
Procedure, shortened: (§2)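 CD-1 mice got single doses of 5 mg/kg iv or 15 mg/kg orally. The iv vehicle was water with 3% DMSO and 9.7% encapsin. The oral vehicle was water with 5% DMSO and 9.5% encapsin. Plasma PK parameters were calculated, including AUC0–∞, clearance, half-life, Vss, cmax and oral bioavailability.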

[10] = Cmax in CD1 mouse at 5 mg/kg, iv; type: ADME, organism-based; parameters: dose 5 mg/kg, route intravenous; conditions: in vivo; procedure, shortened: as §2
[11] = Solubility of the compound at pH 7.4; type: physicochemical; conditions: buffer
[12] = Terminal half life in CD1 mouse at 5 mg/kg, iv and 15 mg/kg, po; type: ADME, organism-based; conditions: in vivo, read-out: beta t1/2 (converted); procedure, shortened: as §2
Histone deacetylase 3 = Histone deacetylase 3 (Homo sapiens, UniProt O15379); assay: Inhibition of HDAC3 (unknown origin)
HCT-116 [13] = assay: Cell cycle arrest in human HCT116 cells assessed as accumulation at G0/G1 phase at lower dose after 24 hrs by propidium iodide staining-based FACS analysis; type: functional
Procedure, shortened: (§3)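 HCT116 colon carcinoma cells were exposed to several concentrations for 24 h. Cell-cycle profiles were read by flow cytometry, with G0/G1, G2/M and sub-G1 fractions scored.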

Histone deacetylase 2 = Histone deacetylase 2 (Homo sapiens, UniProt Q92769); assay: Inhibition of HDAC2 (unknown origin)
HCT-116 [14] = assay: Antitumor activity against human HCT116 cells […] in CD1 mouse at 150 mg/kg, po administered 5 days a week for 2 weeks relative to control; type: functional; procedure, shortened: as §1
[15] = AUC (0 to infinity) in CD1 mouse at 5 mg/kg, iv; type: ADME, organism-based; parameters: time infinity, dose 5 mg/kg, route intravenous; conditions: plasma; procedure, shortened: as §2
HCT-116 [16] = assay: Induction of apoptosis in human HCT116 cells assessed as increase in sub-G1 population after 24 hrs by propidium iodide staining-based FACS analysis; type: functional, cell-based; procedure, shortened: as §3
Mus musculus [17] = assay: Inhibition of HDAC in human HCT116 cells […] in CD1 mouse at 75 to 150 mg/kg, po administered 5 days a week for 2 weeks by immunohistochemistry relative to control; type: functional, organism-based; conditions: HCT-116
Procedure, shortened: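 Tumours came from HCT116 xenograft-bearing CD-1 nude mice dosed orally at 75 or 150 mg/kg once daily, 5 days/week for 2 weeks. Sections were taken at the end of treatment from vehicle and treated mice. Histone acetylation was stained by immunohistochemistry (anti-acetyl H4 clone T25, 1:13,000) and scored by positive cells and signal intensity.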

[18] = Tmax in CD1 mouse at 5 mg/kg, iv and 15 mg/kg, po; type: ADME, organism-based; conditions: in vivo; procedure, shortened: as §2
[19] = Metabolic stability in mouse liver microsomes after 30 mins by LC-MS/MS analysis; type: ADME, Microsome; conditions: read-out: Stability
Procedure, shortened: (§4)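 Compounds were incubated with mouse or human liver microsomal preparation for 30 min at 37 °C. The reaction was stopped with CH3CN. Unmetabolized compound was quantified by LC-MS/MS in MRM mode and reported as percent remaining. Replicates n ≥ 2, mean values given.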

HCT-116 [20] = assay: Cell cycle arrest in human HCT116 cells assessed as accumulation at G2/M phase at higher dose after 24 hrs by propidium iodide staining-based FACS analysis; type: functional; procedure, shortened: as §3
Mus musculus [21] = assay: Toxicity in CD1 mouse xenografted with human HCT116 cells assessed as body weight change at 75 to 150 mg/kg, po qd administered 5 days a week for 2 weeks; type: organism-based, HCT-116; parameters: dose 75-150 mg/kg, route oral; conditions: in vivo; procedure, shortened: as §1
[22] = Metabolic stability in human liver microsomes after 30 mins by LC-MS/MS analysis; type: ADME, Microsome; conditions: read-out: Stability; procedure, shortened: as §4
[23] = AUC (0 to infinity) in CD1 mouse at 15 mg/kg, po; type: ADME, organism-based; parameters: time infinity, dose 15 mg/kg, route oral; conditions: plasma; procedure, shortened: as §2
[24] = Cmax in CD1 mouse at 15 mg/kg, po; conditions: CD1, mouse, in vivo
[25] = Clearance in CD1 mouse at 5 mg/kg, iv and 15 mg/kg, po; type: ADME, organism-based; conditions: in vivo; procedure, shortened: as §2
[26] = biological target: T2, Voltage-gated inwardly rectifying potassium channel KCNH2; assay: Displacement of [3H]astemizole from human ERG channel transfected in HEK293 cells after 60 mins by liquid scintillation counting analysis; type: cell-based

Sequence of Histone deacetylase 3 (O15379 whole entry): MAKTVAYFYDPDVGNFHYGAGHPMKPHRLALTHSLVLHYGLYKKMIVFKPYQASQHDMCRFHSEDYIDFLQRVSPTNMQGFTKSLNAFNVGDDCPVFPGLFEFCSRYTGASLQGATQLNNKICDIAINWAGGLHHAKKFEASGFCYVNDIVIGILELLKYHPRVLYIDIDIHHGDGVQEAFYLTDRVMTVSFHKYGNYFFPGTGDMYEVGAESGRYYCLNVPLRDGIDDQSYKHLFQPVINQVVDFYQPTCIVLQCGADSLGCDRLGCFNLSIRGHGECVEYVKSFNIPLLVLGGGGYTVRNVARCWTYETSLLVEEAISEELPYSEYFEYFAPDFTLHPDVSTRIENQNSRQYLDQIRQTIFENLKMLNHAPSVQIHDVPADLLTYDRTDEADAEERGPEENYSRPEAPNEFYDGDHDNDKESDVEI
Sequence of Histone deacetylase 2 (Q92769 whole entry): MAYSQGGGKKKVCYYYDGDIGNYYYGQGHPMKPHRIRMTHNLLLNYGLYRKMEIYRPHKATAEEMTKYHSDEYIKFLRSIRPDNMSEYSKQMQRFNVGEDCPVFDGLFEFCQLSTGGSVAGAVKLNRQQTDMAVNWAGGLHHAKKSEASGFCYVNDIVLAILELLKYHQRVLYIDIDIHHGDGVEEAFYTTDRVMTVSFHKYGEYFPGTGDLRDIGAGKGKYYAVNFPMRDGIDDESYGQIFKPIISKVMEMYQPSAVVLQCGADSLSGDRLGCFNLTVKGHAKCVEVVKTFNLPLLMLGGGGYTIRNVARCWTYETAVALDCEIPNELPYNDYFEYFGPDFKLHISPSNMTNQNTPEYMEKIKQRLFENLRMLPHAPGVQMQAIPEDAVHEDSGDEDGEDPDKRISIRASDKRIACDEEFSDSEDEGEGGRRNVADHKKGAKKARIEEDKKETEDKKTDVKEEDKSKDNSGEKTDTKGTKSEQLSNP
T2 sequence (Q12809 whole entry): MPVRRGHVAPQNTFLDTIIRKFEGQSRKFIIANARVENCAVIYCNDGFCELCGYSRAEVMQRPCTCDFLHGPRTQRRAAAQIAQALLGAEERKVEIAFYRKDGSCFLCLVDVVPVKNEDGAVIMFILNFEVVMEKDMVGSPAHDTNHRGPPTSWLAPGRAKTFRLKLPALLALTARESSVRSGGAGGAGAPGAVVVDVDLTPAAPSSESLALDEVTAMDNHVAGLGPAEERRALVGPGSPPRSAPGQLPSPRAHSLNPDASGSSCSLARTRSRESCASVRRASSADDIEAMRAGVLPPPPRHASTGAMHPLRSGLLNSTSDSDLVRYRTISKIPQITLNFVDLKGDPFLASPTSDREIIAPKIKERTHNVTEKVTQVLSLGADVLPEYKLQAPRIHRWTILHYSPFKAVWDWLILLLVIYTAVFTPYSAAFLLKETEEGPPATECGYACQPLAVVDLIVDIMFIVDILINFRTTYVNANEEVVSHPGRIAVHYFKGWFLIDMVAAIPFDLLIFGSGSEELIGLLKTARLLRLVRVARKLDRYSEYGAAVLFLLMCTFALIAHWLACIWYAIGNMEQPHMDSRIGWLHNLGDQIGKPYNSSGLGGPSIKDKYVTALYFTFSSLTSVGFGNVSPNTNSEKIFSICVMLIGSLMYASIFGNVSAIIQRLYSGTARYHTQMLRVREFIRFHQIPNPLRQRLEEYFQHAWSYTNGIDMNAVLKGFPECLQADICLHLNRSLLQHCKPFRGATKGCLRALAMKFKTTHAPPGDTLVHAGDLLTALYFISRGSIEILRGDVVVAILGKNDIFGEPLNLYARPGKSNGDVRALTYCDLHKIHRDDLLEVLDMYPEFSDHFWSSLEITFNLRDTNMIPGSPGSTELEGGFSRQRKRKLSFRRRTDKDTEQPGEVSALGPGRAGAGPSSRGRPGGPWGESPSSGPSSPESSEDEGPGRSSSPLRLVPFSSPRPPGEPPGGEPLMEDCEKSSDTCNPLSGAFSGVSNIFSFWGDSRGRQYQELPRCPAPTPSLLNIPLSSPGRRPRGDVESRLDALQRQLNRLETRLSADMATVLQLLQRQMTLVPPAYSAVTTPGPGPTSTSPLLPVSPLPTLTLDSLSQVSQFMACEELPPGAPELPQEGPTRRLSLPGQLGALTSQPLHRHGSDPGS

IC50 (Histone deacetylase) [µM] | pIC50 [2] | bioavailability [4] [%] | Vd [9] [L/kg] | Cmax [10] [µM] | pIC50 (Histone deacetylase 3) | pIC50 (Histone deacetylase 2) | AUC(0-inf) [15] [µg·h/mL] | Tmax [18] [min] | remaining at 0.5 h [19] [%] | remaining at 0.5 h [22] [%] | AUC(0-inf) [23] [µg·h/mL] | Cmax [24] [µM] | clearance [25] [L/h/kg] | Compound | pIC50 (K562) | pIC50 (HCT-116 [1]) | pIC50 (A549) | also measured
0.091 |  |  |  |  |  |  |  |  | 46 | 68 |  |  |  | O=C(/C=C/c1ccc2c(c1)C(=O)NC1(CCN(CCc3ccccc3)CC1)O2)NO | 6.31 | 6.33 | 5.85 | 
0.258 |  |  |  |  |  |  |  |  |  |  |  |  |  | CN1C(=O)c2cc(/C=C/C(=O)NO)ccc2OC12CCN(CCc1ccccc1)CC2 | 6.10 | 5.97 | 5.59 | 
0.113 | 6.80 | 51.1 | 8.6 | 6.34 | 6.89 | 6.72 | 1.04 | 15 |  |  | 1.6 | 2.49 | 4.79 | O=C(/C=C/c1ccc2c(c1)C(=O)CC1(CCN(CCc3ccccc3)CC1)O2)NO | 6.74 | 6.70 | 6.26 | 

Further lines, the molecule ahead of its results:

Compound | IC50 (Histone deacetylase) [µM] | pIC50 [2] | bioavailability [4] [%] | Vd [9] [L/kg] | Cmax [10] [µM] | pIC50 (Histone deacetylase 3) | pIC50 (Histone deacetylase 2) | AUC(0-inf) [15] [µg·h/mL] | Tmax [18] [min] | remaining at 0.5 h [19] [%] | remaining at 0.5 h [22] [%] | AUC(0-inf) [23] [µg·h/mL] | Cmax [24] [µM] | clearance [25] [L/h/kg] | pIC50 (K562) | pIC50 (HCT-116 [1]) | pIC50 (A549) | also measured
CN1C(=O)c2cc(/C=C/C(=O)NO)ccc2OC12CCNCC2 | 0.204 |  |  |  |  |  |  |  |  |  |  |  |  |  | 4.85 | 4.92 | 4.75 | 
O=C(/C=C/c1ccc2c(c1)C(=O)NC1(CCN(Cc3ccccc3)CC1)O2)NO | 0.083 | 6.96 | 42.8 | 8.5 | 13.5 | 7.06 | 6.72 | 1.53 | 15 | 75 | 77 | 1.96 | 2.71 | 3.27 | 6.24 | 6.29 | 5.85 | Activity (HCT-116 [3]): Dose-dependent effect; Papp A→B at 2 h [5]: 4 nm/s; inhibition [6]: Dose-dependent effect; inhibition (INH) [7]: 54%; T/C (HCT-116 [8]): 0.59; solubility [11]: > 200 µM; half-life [12]: 804 min; Activity (HCT-116 [13]): Active; T/C (HCT-116 [14]): 0.33; Activity (HCT-116 [16]): Dose-dependent effect; inhibition (Mus musculus [17]): Active; Activity (HCT-116 [20]): Active; Activity (Mus musculus [21]): Non-toxic
O=C(/C=C/c1ccc2c(c1)C(=O)NC1(CCNCC1)O2)NO | 0.078 |  |  |  |  |  |  |  |  |  |  |  |  |  | 5.05 | 5.16 | 5.32 | 
O=C(/C=C/c1ccc2c(c1)C(=O)N(Cc1ccccc1)C1(CCN(Cc3ccc(F)cc3)CC1)O2)NO | 0.667 |  |  |  |  |  |  |  |  |  |  |  |  |  | 5.80 | 5.69 | 5.52 | 
CN1C(=O)c2cc(/C=C/C(=O)NO)ccc2OC12CCN(Cc1ccc(F)cc1)CC2 | 0.137 |  |  |  |  |  |  |  |  | 39 | 60 |  |  |  | 6.13 | 6.07 | 5.68 | 
O=C(/C=C/c1ccc2c(c1)C(=O)CC1(CCN(Cc3ccc(F)cc3)CC1)O2)NO | 0.108 | 6.72 | 27.6 | 5.9 | 11 | 7.05 | 6.51 | 1.49 | 15 |  |  | 1.24 | 1.83 | 3.35 | 6.17 | 6.11 | 5.88 | pIC50 [26]: 5.62
